Assay results reported in ChEMBL document CHEMBL2034874, “5-acetyl-2-arylbenzimidazoles as antiviral agents. Part 4” (Eur J Med Chem, 2012).

Tests used:
[1] = Cytotoxicity against MDBK cells after 48 to 96 hrs by MTT assay; format: cell-based, Bos taurus; conditions: cattle
Method in brief: (§1)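 Mock-infected MDBK (6×10^5 cells/mL, MEM-E with 10% horse serum) or BHK (1×10^6 cells/mL, MEM-E with 10% FBS) cells incubated with serial compound dilutions at 37 °C and 5% CO2. Viability measured by MTT after 48–96 h. CC50 by linear regression against untreated controls.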

[2] = Antiviral activity against BVDV1 NADL ATCC VR-534 infected in MDBK cells assessed as inhibition of virus-induced cytopathogenicity after 3 to 4 days by MTT assay; format: functional, cell-based, Bovine viral diarrhea virus 1-NADL; conditions: Bovine viral diarrhea virus isolates and strains, ATCC VR-534, MDBK
Method in brief: (§2)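 BHK (5×10^4/well) or MDBK (3×10^4/well) cells grown to confluent monolayers overnight, infected at m.o.i. 0.01 in maintenance MEM-Earl with 0.5% inactivated FBS. Serially diluted compounds added after 1 h. Viability read by MTT after 3–4 days at 37 °C. Values are expressed as % of untreated controls, and EC50 is derived by linear regression. Duplicate samples.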

[3] = Cytotoxicity against BHK21 cells by MTT assay; format: cell-based, Mesocricetus auratus; conditions: hamster, BHK-21 cells; method in brief: as §1
Yellow fever virus = experiment: Antiviral activity against Yellow fever virus 17D infected in BHK21 cells assessed as inhibition of virus-induced cytopathogenicity after 3 to 4 days by MTT assay; format: functional, cell-based; conditions: BHK-21
[4] = test system: Mammalian orthoreovirus 1; experiment: Antiviral activity against Reovirus 1 3651 ATCC VR-214 infected in BHK21 cells assessed as inhibition of virus-induced cytopathogenicity after 3 to 4 days by MTT assay; format: functional, organism-based; conditions: Mammalian orthoreovirus 1, 3651 ATCC VR-214, BHK-21; method in brief: as §2
[5] = Cytotoxicity against african green monkey Vero 76 cells after 48 to 96 hrs by MTT assay; format: cell-based; conditions: chlorocebus sabaeus
Coxsackievirus B5 = experiment: Antiviral activity against Coxsackie virus type B5 Ohio-1 ATCC VR-29 infected in african green monkey Vero-76 cells assessed as reduction in viral plaque after 3 days by crystal violet staining; format: functional, organism-based; conditions: Enterovirus B, Ohio-1 ATCC VR-29, Vero 76, 72 h
Method in brief: (§3)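 Vero-76 monolayers (2×10^5 cells/well) infected for 2 h at 50–100 PFU/well. Unadsorbed virus removed. D-MEM with 1% inactivated FBS, 0.75% methylcellulose and serial compound dilutions added. Incubation at 37 °C for 3 days (CVB-5, HSV-1) or 5 days (RSV). Fixed and stained with 50% ethanol/0.8% crystal violet, then plaques counted. EC50 by linear regression versus untreated controls.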

Poliovirus 1 = experiment: Antiviral activity against Polio virus type 1 strain sabin ATCC VR-1562 infected in african green monkey Vero-76 cells assessed as reduction in viral plaque after 2 days by crystal violet staining; format: functional, cell-based, Human poliovirus 1 strain Sabin; conditions: Enterovirus C, ATCC VR-1562, Vero 76, 48 h
[6] = Antiviral activity against Human respiratory syncytial virus A2 ATCC VR-1540 infected in african green monkey Vero-76 cells assessed as reduction in viral plaque after 5 days by crystal violet staining; format: functional, cell-based; conditions: ATCC VR-1540, Vero 76, 120 h; method in brief: as §3
[7] = test system: Vesicular stomatitis Indiana virus; experiment: Antiviral activity against Vesicular stomatitis virus indiana ATCC VR-1540 infected in african green monkey Vero-76 cells assessed as reduction in viral plaque after 2 days by crystal violet staining; format: functional, organism-based; conditions: ATCC VR-1540, Vero 76, 48 h
Vaccinia virus = experiment: Antiviral activity against Vaccinia virus Elstree-Lister ATCC VR-1549 infected in african green monkey Vero-76 cells assessed as reduction in viral plaque after 3 days by crystal violet staining; format: functional, organism-based; conditions: Orthopoxvirus vaccinia, Elstree-Lister ATCC VR-1549, Vero 76, 72 h
Human alphaherpesvirus 1 = experiment: Antiviral activity against Herpes simplex virus type 1 KOS ATCC VR-1493 infected in african green monkey Vero-76 cells assessed as reduction in viral plaque after 3 days by crystal violet staining; format: functional, organism-based; conditions: Human alphaherpesvirus 1, KOS ATCC VR1493, Vero 76, 72 h; method in brief: as §3

| Structure (SMILES) | CC50 [1] [µM] | EC50 [2] [µM] | CC50 [3] [µM] | EC50 (Yellow fever virus) [µM] | EC50 [4] [µM] | CC50 [5] [µM] | EC50 (Coxsackievirus B5) [µM] | EC50 (Poliovirus 1) [µM] | EC50 [6] [µM] | EC50 [7] [µM] | EC50 (Vaccinia virus) [µM] | EC50 (Human alphaherpesvirus 1) [µM] |
| --- | --- | --- | --- | --- | --- | --- | --- | --- | --- | --- | --- | --- |
| C/C(=N\NC(N)=O)c1ccc2c(c1)nc(-c1ccc(C(F)(F)F)cc1)n2C1CCCCC1 | > 100 | > 100 | > 100 | > 100 | > 100 | > 100 | > 100 | > 100 | > 100 | > 100 | > 100 | – |
| O=[N+]([O-])c1ccc(-c2nc3cc(Cl)c(Cl)cc3[nH]2)cc1 | – | – | – | – | – | – | – | – | – | – | 0.1 | – |
| CC(=O)c1ccc2[nH]c(-c3ccc(Cl)cc3)nc2c1 | > 100 | > 100 | > 100 | > 100 | > 100 | > 100 | > 100 | > 100 | > 100 | > 100 | > 100 | > 100 |
| C/C(=N\NC(N)=O)c1ccc2c(c1)nc(-c1ccccn1)n2C1CCCCC1 | > 100 | > 100 | > 100 | > 100 | > 100 | > 100 | > 100 | > 100 | > 100 | > 100 | > 100 | > 100 |
| CC(=O)c1ccc2[nH]c(-c3ccc(C(F)(F)F)cc3)nc2c1 | > 100 | 15 | > 100 | > 100 | > 100 | > 100 | > 100 | > 100 | > 100 | > 100 | > 100 | > 100 |
| C/C(=N\O)c1ccc2[nH]c(-c3ccccc3)nc2c1 | > 100 | > 100 | > 100 | > 100 | > 100 | > 100 | > 100 | > 100 | > 100 | > 100 | > 100 | > 100 |
| C/C(=N\NC(N)=O)c1ccc2[nH]c(-c3ccoc3)nc2c1 | > 100 | 60 | > 100 | > 100 | > 100 | > 100 | > 100 | > 100 | > 100 | > 100 | > 100 | > 100 |
| Nc1ccc(-c2nc3cc(Cl)ccc3[nH]2)c2ccccc12 | – | – | – | 27 | – | – | – | – | – | – | – | – |
| COc1c(C)c2c(c(O)c1C/C=C(\C)CCC(=O)O)C(=O)OC2 [MYCOPHENOLIC ACID] | – | – | – | – | – | ≥ 12.5 | – | – | – | – | 1.5 | – |
| C/C(=N\NC(N)=O)c1ccc2[nH]c(-c3ccc(C(F)(F)F)cc3)nc2c1 | > 100 | 45 | > 100 | > 100 | > 100 | > 100 | > 100 | > 100 | > 100 | > 100 | > 100 | > 100 |
| Nc1nc2c(ncn2COCCO)c(=O)[nH]1 [ACYCLOVIR] | – | – | – | – | – | > 100 | – | – | – | – | – | – |
| CC(=O)Nc1ccc(/C=C/c2nc3cc(C(F)(F)F)ccc3[nH]2)cc1 | – | – | – | – | – | – | – | – | 1 | – | – | – |
| C/C(=N\NC(N)=O)c1ccc2[nH]c(C3CCCCC3)nc2c1 | > 100 | 44 | > 100 | > 100 | > 100 | > 100 | > 100 | > 100 | > 100 | > 100 | > 100 | > 100 |
| C/C(=N\NC(N)=O)c1ccc2[nH]c(-c3ccccc3)nc2c1 | > 100 | 50 | > 100 | > 100 | > 100 | > 100 | > 100 | > 100 | > 100 | > 100 | > 100 | > 100 |
| C/C(=N\NC(N)=O)c1ccc2c(c1)nc(-c1ccccc1)n2C1CCCCC1 | > 100 | > 100 | > 100 | > 100 | > 100 | > 100 | > 100 | > 100 | > 100 | > 100 | > 100 | > 100 |
| O=[N+]([O-])c1ccc2[nH]c(-c3ccccc3)nc2c1 | – | 1.5 | – | – | – | – | – | – | – | – | – | – |
